Rows were chosen to be rich in hits. Some 1.9% of all compounds tested hit in one or more screens of this group.
ABHD5 PLIN5 PPI: ABHD5-PLIN5 protein interaction inhibition; Q00G26+Q8WTS1; Split G. princeps luciferase complementation, luminescence, 4 h; inhibition, % at 4 µM; 360,000 tested, 0.78% active; AID 602281;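 active means inhibition above the mean inhibition across every tested compound plus 3 SD, cut at about 22% in these data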;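 further: 0% = DMSO only wells and the 100% control is not disclosed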
XiGFP reactiv: X-chromosome reactivation activator; AID 743238; XiGFP mouse fibroblasts, % GFP-positive cells imaging, 3 d; cells co-treated with 5-aza-dC sensitizer; scaled so ellipticine positive control = 100%; activation, % at 7.58 µM; 360,000 tested, 0.055% active;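 active means mean normalized replicate activation at least 10% and every replicate at or above 10%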;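 further: 0% = median of on-plate neutral control wells and 100% = ellipticine 6 µM median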
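Material: XiGFP fibroblasts, SV40-immortalized. Buffer or medium: DMEM plus 5-aza-dC sensitizer. Compound: single concentration per compound, delivered by pin transfer. Times: 3 days compound exposure. Controls: ellipticine 6 µM.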
NadD block: NadD (S. aureus) enzyme inhibition. purified NadD enzyme, colorimetric absorbance read-out. inhibition, % at 20 µM. 360,000 tested, 0.78% active. AID 602399; in the data active means inhibition above about 26%
Rpn11 inh: inhibitors of human proteasome Rpn11. human 26S proteasome, Ub4-pepOG fluorescence polarization; 20S core pre-blocked with epoxomicin. inhibition, % at 20 µM. 360,000 tested, 0.59% active. AID 588493;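 active means inhibition at 20 µM, scaled to each plate's controls, above about 33%, limit read from the data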
Target sequence (O00487 whole entry, looked up): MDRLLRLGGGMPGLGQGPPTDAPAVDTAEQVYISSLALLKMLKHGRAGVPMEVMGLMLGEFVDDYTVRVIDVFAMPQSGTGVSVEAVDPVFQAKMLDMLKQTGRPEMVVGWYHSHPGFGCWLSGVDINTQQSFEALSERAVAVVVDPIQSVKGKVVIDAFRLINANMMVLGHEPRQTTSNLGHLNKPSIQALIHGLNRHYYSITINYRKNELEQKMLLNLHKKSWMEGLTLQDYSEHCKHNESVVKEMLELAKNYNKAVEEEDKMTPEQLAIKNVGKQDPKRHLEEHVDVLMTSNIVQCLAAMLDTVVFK
Rin1-Abl PPI inh: blocks binding of human Rin1 to Abl. inhibition, % at 7.35 µM. 360,000 tested, 0.4% active. P00519+Q13671. TR-FRET Rin1/Abl binding, biochemical; in the data active means inhibition above about 5%, passing the limit was not always enough
The depositor's hits bear a star; . = no result given.

SMILES	ABHD5 PLIN5 PPI	XiGFP reactiv	NadD block	Rpn11 inh	Rin1-Abl PPI inh
CCOc1ccc(/C=N/NC(=O)c2cc(-c3ccco3)nc3ccccc23)cc1	6	0	16	4	-5
C#CCOCCOCCOCCNc1nc(N2CCN(C(=O)CCCCCCCCCCNC(=O)[C@H](CCCCN)n3cc(CCO)nn3)CC2)nc(N2CCN(C(=O)CCCCCCCCCCNC(=O)[C@H](CCCN=C(N)N)n3cc(C[C@@H](C)CC)nn3)CC2)n1	50*	.	44*	77*	22*
O=C(NCCCNc1ccc(C(F)(F)F)cc1[N+](=O)[O-])c1ccc(F)cc1	-5	0	-10	29	-2
CCN(CCCNc1cc2c(c(N)c1S(=O)(=O)O)C(=O)c1ccccc1C2=O)c1ccccc1	15	0	52*	-56	-3
COc1cc(/C=C2\SC(=O)N(c3ccc(Cl)cc3)C2=O)cc([N+](=O)[O-])c1O	-2	0	60*	29	-3
O=C(c1ccco1)N1CCN(c2cc(=O)n(-c3ccc(Cl)cc3)c(=O)[nH]2)CC1	13	0	4	4	-2
CN(C)CCNC(=O)COc1ccc(C23CC4CC(CC(C4)C2)C3)cc1	23*	0	-3	8	-2
Cc1nnsc1S(=O)c1ccc(Cl)cc1 (stereo not drawn)	5	0	-5	-5	1
O=C1C(Cl)=C(Nc2ccccc2)C(=O)c2ccccc21	4	0	-1	-5	-4
Cc1ccc(C)c(-c2nc3ccc(N)cc3[nH]2)c1	0	.	7	3	-2
CC=Cc1ccc2n(c1=O)C[C@H]1[C@H](CO)[C@@H](C(=O)Nc3ccc(-c4ccccc4)cc3)[C@@H]2N1CC (mixture of isomers)	.	1	.	.	.
CCC(/C=C1\Sc2ccc(OC)cc2N1CCO)=C\c1sc2ccc(OC)cc2[n+]1CCO	43*	0	8	17	-14
CCC1CCCCN1C(=O)c1ccc(OC)c(OC2CCN(C(C)=O)CC2)c1 (stereo not drawn)	-2	0	1	6	3
O=C1C=C(O)c2c(O)cc(O)c(O)c2C1=O	6	.	12	-189	58*
COc1ccc2c3c([nH]c2c1)[C@@H](CO)N(C(=O)Nc1cccc(F)c1)CC31CN(CC2CCOCC2)C1	.	0	.	.	.
O=c1[nH]c(C2CCN(S(=O)(=O)c3ccc(S(=O)(=O)NC4CC4)cc3)CC2)nc2c1nnn2Cc1ccccc1	3	1	17	2	3
CC(C)(C)c1ccc(-n2nc(C#N)c(Cl)cc2=O)cc1	32*	0	-3	9	8
Cc1cccc(NC(=O)CN2C(=O)N/C(=C/c3cc(C)n(C)c3C)C2=O)c1	6	0	30*	11	-1
Cc1cc(/C=C2/SC(=S)N(c3cccc(Cl)c3)C2=O)c(C)n1-c1cccnc1	1	.	30*	35	-3
C#CCOCCOCCOCCNc1nc(N2CCN(C(=O)CCCCCCCCCCNC(=O)[C@@H](CCSC)n3cc(CCO)nn3)CC2)nc(N2CCN(C(=O)CCCCCCCCCCNC(=O)[C@H]([C@@H](C)CC)n3cc(CCCCN=C(N)N)nn3)CC2)n1	57*	.	68*	87*	24*
COc1ccc2c3c(n(C)c2c1)[C@H](CO)N(C(=O)Nc1ccc(F)cc1)CC31CCN(C(=O)CC2CC2)CC1	.	0	.	.	.
CCN(CC)c1ccc(/C=N/NC(=O)Nc2ccccc2)cc1	-9	0	-4	0	-3
COc1cccc2c1C(=O)c1c(O)c3c(c(O)c1C2=O)C[C@@](O)(C(C)=O)C[C@@H]3O[C@H]1C[C@H](N)[C@H](O)[C@H](C)O1	11	1	-8	-71	-24
COC1(OC)C(/C=C/c2ccc(C)cc2)C(C#N)(C#N)C1(OC)OC (stereo not drawn)	22*	.	-3	5	3
CN1c2ccccc2C(C)(C)C12C=Cc1cc(O)ccc1O2 (stereo not drawn)	5	.	3	82*	4
COc1cc(C2Nc3cccc4cccc(c34)N2)ccc1O	2	0	59*	-4	0
O=C(Cn1cnc2c(nnn2Cc2ccc(F)cc2)c1=O)NCc1ccccc1	4	0	-3	0	-1
C=C1C(=O)C23CCC4C(C)(C(=O)OC)CCCC4(C)C2CCC1(O)C3 (stereo not drawn)	72*	4	-4	0	1
COc1ccc(C(NC(=O)/C=C\c2ccco2)c2ccc(OC)c(OC)c2)cc1 (stereo not drawn)	22*	.	17	14	3
CCN(CC)CCOc1ccc(Br)cc1	5	.	-3	3	-4

Assay outcomes deposited in PubChem by several laboratories.
